Assay results: ChEMBL document CHEMBL1122823, “Synthesis and receptor-binding affinity of fluorotamoxifen, a possible estrogen-receptor imaging agent” (J Med Chem, 1985)
“And” between values parts separate entries of the source, which are not always exact repeats. Identical values can stand only once. Blank lines part the entries; values can stand above or below the molecule they belong to.

What was measured:
[1] = biological target: T1, Estrogen receptor (Rattus norvegicus) (UniProt P06211+Q62986); experiment: Uterotrophic effect in rats uterine at 100 ug/day dose; assay type: functional, tissue-based; conditions: Uterus
[2] = biological target: T1, Estrogen receptor (Rattus norvegicus); experiment: Uterotrophic effect in rats uterine at 10 ug/day dose in the presence of 0.08 ug estradiol; assay type: functional, tissue-based; conditions: Uterus
[3] = biological target: T1, Estrogen receptor (Rattus norvegicus); experiment: Uterotrophic effect in rats uterine at 500 ug/day dose in the presence of 10 ug estradiol; assay type: functional, tissue-based; conditions: Uterus
[4] = biological target: T1, Estrogen receptor (Rattus norvegicus); experiment: Percent uterotrophic effect at 500 ug/day dose compared to estradiol; assay type: functional
[5] = biological target: T1, Estrogen receptor (Rattus norvegicus); experiment: Uterotrophic effect in rats uterine at 500 ug/day dose in the presence of 0.08 ug estradiol; assay type: functional, tissue-based; conditions: Uterus
[6] = biological target: T1, Estrogen receptor (Rattus norvegicus); experiment: Uterotrophic effect in rats uterine at 500 ug/day dose in the presence of 0.2 ug estradiol; assay type: functional, tissue-based; conditions: Uterus
[7] = biological target: T1, Estrogen receptor (Rattus norvegicus); experiment: Uterotrophic effect in rats uterine at 100 ug/day dose in the presence of 10 ug estradiol; assay type: functional, tissue-based; conditions: Uterus
[8] = biological target: T1, Estrogen receptor (Rattus norvegicus); experiment: Uterotrophic effect in rats uterine at 100 ug/day dose in the presence of 0.20 ug estradiol; assay type: functional, tissue-based; conditions: Uterus
[9] = biological target: T1, Estrogen receptor (Rattus norvegicus); conditions: Uterus
[10] = biological target: T1, Estrogen receptor (Rattus norvegicus); experiment: Uterotrophic effect in rats uterine at 1 ug/day dose in the presence of 0.08 ug estradiol; assay type: functional, tissue-based; conditions: Uterus
[11] = biological target: T1, Estrogen receptor (Rattus norvegicus); experiment: Uterotrophic effect in rats uterine at 500 ug/day dose; assay type: functional, tissue-based; conditions: Uterus
[12] = biological target: T1, Estrogen receptor (Rattus norvegicus); experiment: Uterotrophic effect in rats uterine at 500 ug/day dose in the presence of 0.10 ug estradiol; assay type: functional, tissue-based; conditions: Uterus
[13] = biological target: T1, Estrogen receptor (Rattus norvegicus); experiment: Uterotrophic effect in rats uterine at 100 ug/day dose in the presence of 0.05 ug hexestrol; assay type: functional, tissue-based; conditions: Uterus
[14] = biological target: T1, Estrogen receptor (Rattus norvegicus)
[15] = biological target: T1, Estrogen receptor (Rattus norvegicus); conditions: Uterus; remark: listed apart in the source
[16] = biological target: T1, Estrogen receptor (Rattus norvegicus); experiment: Percent uterotrophic effect at 100 ug/day dose compared to estradiol; assay type: functional
[17] = biological target: T1, Estrogen receptor (Rattus norvegicus); experiment: Uterotrophic effect in rats uterine at 1000 ug/day dose in the presence of 0.16 ug estradiol; assay type: functional, tissue-based; conditions: Uterus
[18] = biological target: T1, Estrogen receptor (Rattus norvegicus); experiment: Uterotrophic effect in rats uterine at 100 ug/day dose in the presence of 0.1 ug estradiol; assay type: functional, tissue-based; conditions: Uterus
[19] = biological target: T1, Estrogen receptor (Rattus norvegicus); experiment: Uterotrophic effect in rats uterine at 10 ug/day dose; assay type: functional, tissue-based; conditions: Uterus
[20] = biological target: T1, Estrogen receptor (Rattus norvegicus); experiment: Uterotrophic effect in rats uterine at 10 ug/day dose in the presence of 0.16 ug estradiol; assay type: functional, tissue-based; conditions: Uterus
[21] = biological target: T1, Estrogen receptor (Rattus norvegicus); experiment: Uterotrophic effect in rats uterine at 100 ug/day dose in the presence of 0.5 ug hexestrol; assay type: functional, tissue-based; conditions: Uterus
[22] = biological target: T1, Estrogen receptor (Rattus norvegicus); experiment: Uterotrophic effect in rats uterine at 1000 ug/day dose; assay type: functional, tissue-based; conditions: Uterus
[23] = Dissociation constant was evaluated; assay type: physicochemical
Summary of the method: (§1)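 Rat uterine cytosol from 19-day-old immature Sabra rats, homogenized at 0 °C in TEG buffer (pH 7.4, 10% glycerol, 0.01 M DTT) and spun to 105000g, diluted to 2 uteri/mL. […] Free ligand removed with 2.5% dextran-coated charcoal. Nonspecific binding taken with 10000-fold excess. KA = KL·A50/([L*]+KL), with free [L*] 10 nM.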

[24] = biological target: T1, Estrogen receptor (Rattus norvegicus); experiment: Uterotrophic effect in rats at 10 ug/day dose; assay type: functional, tissue-based; conditions: Uterus
[25] = Dissociation constant was evaluated.; assay type: functional; summary of the method: as §1
[26] = biological target: T1, Estrogen receptor (Rattus norvegicus); experiment: Percent uterotrophic effect at 10 ug/day dose compared to estradiol; assay type: functional
[27] = biological target: T1, Estrogen receptor (Rattus norvegicus); experiment: Percent uterotrophic effect at 50 ug/day dose compared to estradiol; assay type: functional
[28] = biological target: T1, Estrogen receptor (Rattus norvegicus); experiment: Uterotrophic effect in rats uterine at 50 ug/day dose; assay type: functional, tissue-based; conditions: Uterus
[29] = biological target: T1, Estrogen receptor (Rattus norvegicus); experiment: Uterotrophic effect in rats uterine at 0.3 ug/day dose; assay type: functional, tissue-based; conditions: Uterus
[30] = biological target: T1, Estrogen receptor (Rattus norvegicus); experiment: Uterotrophic effect in rats at 0.1 ug/day dose; assay type: functional, tissue-based; conditions: Uterus
[31] = biological target: T1, Estrogen receptor (Rattus norvegicus); experiment: Uterotrophic effect in rats uterine at 0.03 ug/day dose; assay type: functional, tissue-based; conditions: Uterus
[32] = biological target: T1, Estrogen receptor (Rattus norvegicus); experiment: Uterotrophic effect in rats uterine at 0.01 ug/day dose; assay type: functional, tissue-based; conditions: Uterus
[33] = biological target: T1, Estrogen receptor (Rattus norvegicus); conditions: Uterus; remark: listed apart in the source
[34] = biological target: T1, Estrogen receptor (Rattus norvegicus); experiment: Percent uterotrophic effect at 0.1 ug/day dose compared to estradiol; assay type: functional

KA [23]: 400 pM
SMILES: CC/C(=C(/CC)c1ccc(O)cc1)c1ccc(O)cc1 [DIETHYLSTILBESTROL]

Max uterine weight [24]: 97 mg
Effect [26]: 140%
A50 [14]: 670 nM
SMILES: CC/C(=C(/c1ccc(O)cc1)c1ccc(F)cc1)c1ccccc1
KA [25]: 63 nM

Uterine weight [29]: 94.5
Max uterine weight [30]: 62.6 mg
Uterine weight [31]: 62.6
Uterine weight [9]: 97.3
Uterine weight [32]: 29.3
Uterine weight [33]: 86.8
Effect [34]: 143%
Uterine weight [15]: 90.2
SMILES: CC[C@H](c1ccc(O)cc1)[C@@H](CC)c1ccc(O)cc1

The next lines start with the molecule.

SMILES: CC/C(=C(\c1ccc(N)cc1)c1ccc(OCCN(C)C)cc1)c1ccccc1
Uterine weight [1]: 50.3
Uterine weight [2]: 54.8
Uterine weight [3]: 67.2
Effect [4]: 76%
Uterine weight [5]: 56.5
Uterine weight [6]: 62
Uterine weight [7]: 57.1
Uterine weight [8]: 43
Uterine weight [9]: 44
Uterine weight [10]: 58.2
Max uterine weight [11]: 54 mg
Uterine weight [11]: 54
Uterine weight [12]: 46
Uterine weight [13]: 46 and 70.3
A50 [14]: 20 nM
Uterine weight [15]: 29.6

SMILES: CC/C(=C(\c1ccc(F)cc1)c1ccc(OCCN(C)C)cc1)c1ccccc1
Max uterine weight [1]: 76.4 mg
Uterine weight [1]: 76.4
Effect [16]: 108%
Uterine weight [17]: 76.9
Uterine weight [18]: 74
Uterine weight [19]: 68.9
Uterine weight [20]: 72.2
Uterine weight [21]: 71.2
Uterine weight [7]: 80.3
Uterine weight [22]: 85.7
Uterine weight [8]: 73.8
Uterine weight [13]: 70.4
A50 [14]: 5000 nM

SMILES: CC/C(=C(\c1ccc(NC(C)=O)cc1)c1ccc(ON(C)C)cc1)c1ccccc1
Effect [27]: 60%
Max uterine weight [28]: 41.8 mg

SMILES: CC/C(=C(/c1ccc(O)cc1)c1ccc(NC(C)=O)cc1)c1ccccc1
Effect [27]: 98%
Max uterine weight [28]: 65.8 mg
A50 [14]: 1200 nM
